Screens (PubChem BioAssay)
In the library only some 4.1% were active in any assay of this set; here they are far more common.
APP 5'UTR act: APP 5'UTR luciferase reporter activation. SH-SY5Y APP 5'UTR luciferase reporter, luminescence; zero percent = DMSO vehicle wells. activation, % at 2 µM. 190,000 compounds, 1% hits. AID 1276;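 active = activation above a set limit, based on mean plus 3 SD of controls, cut at about 140% in these data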
FLuc inh counter: Photinus pyralis luciferase inhibition counter-screen; 200,000 compounds, 1.5% hits; ATPLite firefly luciferase biochemical luminescence, 10 min; inhibition, % at 10 µM;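 active = inhibition above about 50% when tested at 10 µM, limit read from the data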
Target sequence (P08659 whole entry, looked up): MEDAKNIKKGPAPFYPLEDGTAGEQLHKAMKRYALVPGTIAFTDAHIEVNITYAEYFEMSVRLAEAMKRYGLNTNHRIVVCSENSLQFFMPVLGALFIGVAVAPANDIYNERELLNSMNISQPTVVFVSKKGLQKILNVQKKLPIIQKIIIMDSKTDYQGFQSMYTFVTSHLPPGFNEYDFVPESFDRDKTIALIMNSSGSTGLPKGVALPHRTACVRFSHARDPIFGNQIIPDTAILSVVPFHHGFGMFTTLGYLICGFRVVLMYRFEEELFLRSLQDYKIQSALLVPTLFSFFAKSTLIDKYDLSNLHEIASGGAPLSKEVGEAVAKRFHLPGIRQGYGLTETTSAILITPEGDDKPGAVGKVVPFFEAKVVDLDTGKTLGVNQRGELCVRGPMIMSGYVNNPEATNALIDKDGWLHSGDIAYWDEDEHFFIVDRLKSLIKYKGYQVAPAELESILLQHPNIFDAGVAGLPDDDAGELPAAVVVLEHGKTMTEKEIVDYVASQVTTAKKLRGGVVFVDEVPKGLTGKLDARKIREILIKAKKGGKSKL
STAT1 act: activators of IFN-gamma induced STAT1 signaling; NIH 3T3 STAT1-luciferase reporter, luminescence; 100% = IFN-gamma alone, no compound; 200,000 compounds, 2.6% hits; activation (% of control), % at 5.5 µM;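 active = activation above the screen-wide mean activation plus 3 SD, cut at about 130% in these data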;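 note: raw ratio to IFN-gamma control signal so 100% means no change and 0% no light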
NF-kB neuron act: NF-kB expression increase, human neuronal cells; fold change at 12.5 µM; 190,000 compounds, 1.6% hits; NF-kB reporter expression; active compounds read high; AID 1239; in the data active = fold change above about 3.3
FLuc stim CS: firefly luciferase counter-screen for stimulation assays. P08659. 200,000 tested, under 10 active. activation factor at 10 µM. ATPlite luciferase biochemical, luminescence, 10 min; 0 = ATP-free wells, 1 = DMSO control;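 active = luciferase activation factor, scaled between plate controls, of at least 2 with compound at 10 µM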
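Assay system – cell-free luciferase reagent · Medium – PBS-based ATP solution · Dosing – test compounds dosed from 2 mM stocks in 100% DMSO · Timing – 10 min, room temperature · Technique – light output (luminescence) · Measure – luminescence gain marking luciferase activators · Controls – No-ATP low control, compound-free enzyme-plus-ATP high control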
Active calls of the source: *; . = not tested or not shown.

SMILES	APP 5'UTR act	FLuc inh counter	STAT1 act	NF-kB neuron act	FLuc stim CS
CCOC(=O)c1nn(-c2ccc(C)cc2)cc1C(=O)c1ccccc1	145.4*	64.4*	143.8*	6.61*	0.4
Cc1ccc(Cn2nnc(C(=O)Nc3cccc(C)c3C)c2N)cc1	18.8	-4.0	100.6	0.76	1
Cc1ccc(-c2nc3ccsc3c(=O)[nH]2)cc1	198.5*	74.8*	127.1	2.42	0.3
CC(C)(C)NC(=O)CSc1nc(N)c(-c2ccccc2)c(=O)[nH]1	18.2	-6.0	105.1	1.07	1.1
O=C(Nc1ccc(N2CCOCC2)c(Cl)c1)c1cccnc1Cl	-4.2	2.0	105.6	1.13	1
O=[N+]([O-])c1ccccc1-c1cc(-c2ccccc2O)n[nH]1	97.6	11.4	96.1	2.45	0.9
c1ccc2c(c1)nnn1c3ccccc3nc21	147.0*	44.3	146.4*	5.28*	0.6
O=C(NCCC1=CCCCC1)Nc1ccc2nsnc2c1	165.0*	45.7	133.2*	6.44*	0.5
O=C(N/N=C/c1cccs1)c1c[nH]c2ccccc12	43.8	37.3	128.6*	2.3	0.6
Cc1nc2ccc([N+](=O)[O-])cc2[nH]1	47.4	-2.2	95.4	0.95	1
CCc1ccc(C(=O)COC(=O)c2n[nH]c3ccccc23)cc1	99.6	62.6*	123.9	5.47*	0.4
CC(C)(C)S(=O)(=O)c1ccc(S(=O)(=O)C(C)(C)C)s1	-2.4	-4.1	97.8	1.19	1
COc1ccc(-c2cn3ccccc3n2)cc1[N+](=O)[O-]	103.8	79.1*	144.3*	1	0.2
CCSc1nncn1/N=C/c1ccc(OC)c(OC)c1	19.3	-4.3	101.5	1.46	1
CC1CCC/C(=N\NC(=S)Nc2ccccc2)C1 (stereo not drawn)	125.5	-3.0	105.5	0.94	1
CC1CCCC/C1=N\NC(=S)Nc1ccccc1 (stereo not drawn)	174.9*	-3.9	104.7	1.42	1
C=CCn1c(C)cc(C(=O)Cn2ncc(Cl)c(Cl)c2=O)c1C	-86.7	23.6	83.8	0.65	0.8
O=c1cc(-c2ccccc2)nc2nc(-c3ccco3)[nH]n12	11.0	72.5*	91.1	1.18	0.3
Clc1ccc(-c2cn3c(n2)CCC3)cc1	115.2	9.9	120.6	3.49*	0.9
O=C(N/N=C/c1cn(-c2ccccc2)nc1-c1ccc2c(c1)OCCO2)c1ccncc1	133.4	-0.6	148.2*	1.9	1
Cc1cccc(C(=O)O/N=C(\N)c2ccc(Br)cc2)c1	30.6	25.0	121.4	4.03*	0.8
CC1CCCN(C(=O)COC(=O)c2ccc[nH]c2=O)C1 (stereo not drawn)	-7.0	-2.1	94.8	1.05	1
CCC(CC)NC(=O)Cc1ccc(F)cc1	11.8	0.8	98.8	1.04	1
CC(=O)NC(Cc1ccccc1)C(=O)OCC(=O)c1ccc(Cl)cc1 (stereo not drawn)	-6.9	-3.4	100.0	1.22	1
CCCc1cc2c(=O)c(-c3ccc4c(c3)OCCO4)coc2cc1OC(=O)c1ccco1	90.0	7.7	98.6	2.52	0.9
SMILES	APP 5'UTR act	FLuc inh counter	STAT1 act	NF-kB neuron act	FLuc stim CS
Cc1cc(/C=C2/C(=O)NN(c3ccccc3)C2=O)c(C)n1-c1ccc(O)cc1	117.3	95.3*	119.0	0.64	0
O=C1CCC(=O)N1c1nc2nc(-c3ccccc3)cc(=O)n2[nH]1	1.9	-5.6	100.5	1.07	1.1
C=CCn1c(SCC(=O)Nc2ccc(-c3nc4ccc(C)cc4s3)cc2)nnc1-c1ccncc1	160.5*	-2.9	130.2*	1.47	1
CN(C)c1cccc(C(=O)N/N=C/c2ccsc2)c1	37.4	90.0*	124.7	1.03	0.1
CC[C@@H](C)C(NC(=O)OC(C)(C)C)c1cn([C@@H](Cc2cc3ccccc3[nH]2)C(=O)N2CCN(C(=O)OC(C)(C)C)CC2)nn1 (stereo partly drawn)	12.4	-7.4	98.1	0.6	1.1
CC(C)(C)C(=O)Nc1nnc(Cc2ccccc2)s1	-25.9	-3.6	98.0	1.27	1
O=c1c2c(-c3ccccc3)csc2nc2n1CCC2	-9.1	-3.5	99.7	1.06	1
C/C(=N\N1C(=O)c2ccccc2NC1c1ccccc1)c1ccccc1O (stereo not drawn)	105.0	-0.9	139.7*	1.5	1
Cc1cc(=O)oc2cc(NC(=O)c3cc4ccccc4o3)ccc12	3.6	1.4	102.1	1.19	1
NC(=O)c1ccccc1N/C=C/C(=O)c1ccccc1	132.0	89.0*	91.4	5.46*	0.1
CN(C)c1ccc(C2=NOC(CN3C(=O)c4ccccc4S3(=O)=O)C2)cc1 (stereo not drawn)	93.0	10.1	147.4*	3.35*	0.9
CCOc1cc(CNc2ccc3c(c2)OCCO3)cc(Br)c1OCC	-94.7	-7.2	102.6	1.59	1.1
O=c1c2ccccc2nnn1COc1ccc(Cl)cc1Br	80.3	2.7	133.0*	1.11	1
O=C(Nc1cccc(-c2nc3ccccc3s2)c1)c1ccc2c(c1)OCO2	-7.4	0.2	94.4	1.24	1
O=C(NCCSc1ccccn1)c1ccc(Cl)cc1	208.6*	22.1	121.0	6.09*	0.8
Oc1ccc(-c2nccc(-c3cccs3)n2)cc1	83.5	5.4	140.8*	2.89	0.9
C=CCSC1=N/C(=C/c2ccsc2)C(=O)N1c1ccccc1	3.2	-4.9	101.0	1.54	1
O=C1CCCc2nc(N3CCc4ccccc43)ncc21	88.6	64.6*	150.0*	8.02*	0.4
Cc1ccc(OC(=O)Nc2ccccc2)cc1	27.3	51.0*	144.0*	0.98	0.5
O=[N+]([O-])c1nn(-c2ccc3c(c2)OCCO3)n(O)c1=NCc1ccc(F)cc1Cl	165.4*	9.5	141.8*	2.15	0.9
COCCn1c(C)cc(C2=NNC(=NC3CC3)SC2)c1C	-87.7	95.8*	10.3	0.17	0
Cc1ccc(C(=O)/C=C/c2c[nH]c3ccccc23)cc1	62.5	12.8	118.4	3.47*	0.9
Cc1cccc(N(C(=O)CCC(=O)Nc2nccs2)C(C(=O)NC(C)(C)C)c2ccc(O)cc2)c1 (stereo not drawn)	-18.1	-3.9	100.1	1.02	1
COCCNC(=S)N1CCC(NC(=O)Nc2ccc(C)cc2)CC1	-25.7	-4.6	96.0	1.06	1
CCOC(=O)N1CCN(C(=O)CSc2nnc(-c3ccc(C)c(C)c3)o2)CC1	-3.0	7.6	96.4	0.94	0.9
SMILES	APP 5'UTR act	FLuc inh counter	STAT1 act	NF-kB neuron act	FLuc stim CS
O=C(O)CCCC(=O)Nc1cccc(C(=O)Nc2ccccc2C(=O)O)c1	-2.2	2.3	92.8	0.93	1
Cc1ccc(C(=O)Nc2nc(C(C)(C)C)cs2)s1	105.8	22.4	146.1*	4.98*	0.8
CCN(CCO)Cc1csc2ccc(Br)cc12	19.6	-4.1	100.8	1.1	1
Fc1ccc(-c2cn3cc(C(F)(F)F)cc(Cl)c3n2)cc1	167.9*	31.5	139.0*	7.29*	0.7
CC1=CCC2([N+](=O)[O-])CN(CC(=O)O)CC1([N+](=O)[O-])C2 (stereo not drawn)	35.8	0.3	104.8	1	1
Cc1cc(C)n(CCCNC(=O)c2ccc(S(=O)(=O)NCc3ccco3)cc2)n1	9.3	-1.7	97.9	1.18	1
